# Source: the RNAGym collection of RNA variant scans (doi:10.1002/anie.201605470)
# B1: Osa-1-4 twister ribozyme (parent)
# chain: CCGCCUAACACUGCCAAUGCCGGUCCCAAGCCCGGAUAAAAGUGGAGGGGGCGG
# Variants of: B1
# Test: self-cleavage, relative activity (ratio to wild type); higher = more cleavage; co-transcriptional
# Method in brief: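 A DNA template was synthesised for a 54-nucleotide twister ribozyme from Oryza sativa, with 97 % wild-type base and 1 % of each other base at each of the 48 positions downstream of the cleavage site. The ribozyme cleaved itself co-transcriptionally during 2 h of in vitro transcription at 37 °C. Reverse transcription with a template-switching oligonucleotide, PCR amplification and deep sequencing followed, and cleavage status came from reads with or without upstream sequence. Relative activity is the fraction cleaved normalised to wild type.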
row,Variant,self-cleavage
1,C26G C31U,0.06
2,C26G C31A,0.02
3,C26G C31G,0.05
4,C26A U37A,0.05
5,C26A U37C,0.07
6,C26A U37G,0.07
7,C25A G44U,0.06
8,C25A G44C,0.1
9,C25A G44A,0.05
10,C25U G54U,0.56
11,C25U G54C,0.31
12,C25U G54A,0.34
13,C25G U43G,0.04
14,C25G U43A,0.08
15,C25G U43C,0.06
16,C26A G48U,0.7
17,C26A G48A,0.03
18,C26A G48C,0.1
19,C25U U12C,0.09
20,C25U U12G,0.17
21,C25U U12A,0.18
22,C25U C32A,0.06
23,C25U C32U,0.08
24,C25U C32G,0.1

row,Variant,self-cleavage
1,C25U U18A,0.75
2,C25U U18C,0.84
3,C25U U18G,0.89
4,C25U C26G,0.08
5,C25U C26A,0.04
6,C25U C26U,0.21
7,C26A G23C,0.01
8,C26A G23A,0.04
9,C26A G23U,0.02
10,C25A G53A,0.09
11,C25A G53U,0.05
12,C25A G53C,0.03
13,C26A C31G,0.03
14,C26A C31A,0.02
15,C26A C31U,0.06
16,C26A U43A,0.05
17,C26A U43C,0.04
18,C26A U43G,0.04
19,C25A U37A,0.11
20,C25A U37G,0.25
21,C25A U37C,0.14
22,C25A G47A,0.04
23,C25A G47U,0.04
24,C25A G47C,0.03

row,Variant,self-cleavage
1,C25A G35U,0.09
2,C25A G35A,0.18
3,C25A G35C,0.05
4,C26G C33G,0.04
5,C26G C33U,0.07
6,C26G C33A,0.05
7,C25G U18C,0.13
8,C25G U18A,0.08
9,C25G U18G,0.18
10,C25G G49U,0.61
11,C25G G49A,0.07
12,C25G G49C,0.7
13,C25U C27A,0.06
14,C25U C27G,0.06
15,C25U C27U,0.17
16,C25U U43A,0.29
17,C25U U43G,0.17
18,C25U U43C,0.13
19,C25U G51C,0.06
20,C25U G51U,0.17
21,C25U G51A,0.51
22,C26A G34A,0.05
23,C26A G34C,0.05
24,C26A G34U,0.04

row,Variant,self-cleavage
1,C26A G42U,0.02
2,C26A G42A,0.04
3,C26A G42C,0.03
4,C25G C32A,0.03
5,C25G C32G,0.09
6,C25G C32U,0.04
7,C25A G50U,0.42
8,C25A G50A,0.59
9,C25A G50C,0.27
10,C25G G50U,0.11
11,C25G G50C,0.09
12,C25G G50A,0.12
13,C26A C32A,0.05
14,C26A C32U,0.01
15,C26A C32G,0.03
16,C26A C9U,0.03
17,C26A C9G,0.05
18,C26A C9A,0.02
19,C26A G19U,0.03
20,C26A G19C,0.02
21,C26A G19A,0.04
22,C26A G22A,0.07
23,C26A G22U,0.05
24,C26A G22C,0.02

row,Variant,self-cleavage
1,C25U G23C,0.06
2,C25U G23A,0.11
3,C25U G23U,0.05
4,C25G C52A,0.08
5,C25G C52U,0.11
6,C25G C52G,0.12
7,C25U G35U,0.72
8,C25U G35A,0.87
9,C25U G35C,0.09
10,C25G C33A,0.03
11,C25G C33U,0.06
12,C25G C33G,0.04
13,C26A G49C,0.02
14,C26A G49A,0.02
15,C26A G49U,0.02
16,C25G G34C,0.06
17,C25G G34A,0.08
18,C25G G34U,0.07
19,C25A G48A,0.03
20,C25A G48U,0.03
21,C25A G48C,0.03
22,C25G G44A,0.06
23,C25G G44C,0.06
24,C25G G44U,0.05

row,Variant,self-cleavage
1,C25U G44U,0.56
2,C25U G44C,0.84
3,C25U G44A,0.32
4,C25G G23A,0.06
5,C25G G23U,0.04
6,C25G G23C,0.04
7,C25U G47C,0.06
8,C25U G47A,0.09
9,C25U G47U,0.07
10,C25U G49A,0.77
11,C25U G49C,0.06
12,C25U G49U,0.71
13,C26A G51A,0.06
14,C26A G51U,0.04
15,C26A G51C,0.02
16,C25G C31U,0.05
17,C25G C31G,0.23
18,C25G C31A,0.02
19,C25G G19A,0.06
20,C25G G19C,0.03
21,C25G G19U,0.04
22,C25U C33A,0.06
23,C25U C33U,0.31
24,C25U C33G,0.06

row,Variant,self-cleavage
1,C25U C9A,0.23
2,C25U C9U,0.33
3,C25U C9G,0.18
4,C25A G42C,0.04
5,C25A G42A,0.06
6,C25A G42U,0.03
7,C25G G51A,0.07
8,C25G G51C,0.03
9,C25G G51U,0.04
10,C25U G13A,0.07
11,C25U G13U,0.03
12,C25U G13C,0.02
13,C25A G34A,0.11
14,C25A G34C,0.06
15,C25A G34U,0.11
16,C26A G30A,0.01
17,C26A G30C,0.02
18,C26A G30U,0.01
19,C25G G42A,0.09
20,C25G G42U,0.02
21,C25G G42C,0.06
22,C25G U24A,0.03
23,C25G U24C,0.03
24,C25G U24G,0.02

row,Variant,self-cleavage
1,C25G U12A,0.06
2,C25G U12C,0.05
3,C25G U12G,0.04
4,C25U C52A,0.66
5,C25U C52G,0.8
6,C25U C52U,0.9
7,C25G G30C,0.02
8,C25G G30U,0.02
9,C25G G30A,0.02
10,C25U G34C,0.5
11,C25U G34U,0.77
12,C25U G34A,0.85
13,C25U C31G,0.31
14,C25U C31A,0.04
15,C25U C31U,0.13
16,C26A G50C,0.05
17,C26A G50U,0.05
18,C26A G50A,0.07
19,C25G C9A,0.02
20,C25G C9U,0.03
21,C25G C9G,0.07
22,C25G G13C,0.01
23,C25G G13A,0.03
24,C25G G13U,0.01

row,Variant,self-cleavage
1,C26G C32G,0.09
2,C26G C32U,0.04
3,C26G C32A,0.03
4,C26A G53C,0.02
5,C26A G53U,0.04
6,C26A G53A,0.06
7,C25G G35C,0.05
8,C25G G35A,0.12
9,C25G G35U,0.07
10,C26A C27G,0.03
11,C26A C27A,0.05
12,C26A C27U,0.03
13,C26A C33G,0.02
14,C26A C33U,0.04
15,C26A C33A,0.05
16,C25A U12G,0.06
17,C25A U12C,0.04
18,C25A U12A,0.06
19,C25A G54A,0.12
20,C25A G54U,0.28
21,C25A G54C,0.08
22,C26A G45C,0.02
23,C26A G45U,0.02
24,C26A G45A,0.02

row,Variant,self-cleavage
1,C25U G22A,0.74
2,C25U G22C,0.07
3,C25U G22U,0.47
4,C25U G50U,0.52
5,C25U G50A,0.87
6,C25U G50C,0.23
7,C25G G53A,0.08
8,C25G G53C,0.02
9,C25G G53U,0.06
10,C25U U24C,0.08
11,C25U U24G,0.04
12,C25U U24A,0.06
13,C26A G44A,0.05
14,C26A G44C,0.05
15,C26A G44U,0.05
16,C25A G49U,0.82
17,C25A G49A,0.13
18,C25A G49C,0.04
19,C26G C27A,0.05
20,C26G C27G,0.11
21,C26G C27U,0.07
22,C26A G35U,0.04
23,C26A G35C,0.04
24,C26A G35A,0.06

row,Variant,self-cleavage
1,C25G U37A,0.12
2,C25G U37G,0.13
3,C25G U37C,0.12
4,C25G G45U,0.02
5,C25G G45C,0.03
6,C25G G45A,0.03
7,C25A U24C,0.04
8,C25A U24A,0.04
9,C25A U24G,0.04
10,C25U G30U,0.05
11,C25U G30A,0.03
12,C25U G30C,0.03
13,C26A G54A,0.06
14,C26A G54U,0.12
15,C26A G54C,0.05
16,C26A C52G,0.08
17,C26A C52U,0.07
18,C26A C52A,0.08
19,C25U G19C,0.04
20,C25U G19U,0.08
21,C25U G19A,0.14
22,C25A G51A,0.1
23,C25A G51U,0.06
24,C25A G51C,0.05

row,Variant,self-cleavage
1,C25G G22A,0.09
2,C25G G22U,0.06
3,C25G G22C,0.03
4,C26A G47U,0.03
5,C26A G47C,0.02
6,C26A G47A,0.03
7,C25U G53U,0.11
8,C25U G53A,0.25
9,C25U G53C,0.06
10,C25U G48U,0.04
11,C25U G48A,0.07
12,C25U G48C,0.06
13,C25G G47U,0.03
14,C25G G47A,0.05
15,C25G G47C,0.02
16,C25U G42A,0.22
17,C25U G42C,0.11
18,C25U G42U,0.05
19,C25G G48A,0.04
20,C25G G48U,0.02
21,C25G G48C,0.03
22,C26A,0.06
23,C26G,0.09
24,C25A G45C,0.03

row,Variant,self-cleavage
1,C25A G45U,0.03
2,C25A G45A,0.03
3,C25A U18A,0.1
4,C25A U18C,0.15
5,C25A U18G,0.35
6,C26G C9A,0.02
7,C26G C9U,0.04
8,C26G C9G,0.09
9,C26A G13A,0.02
10,C26A G13C,0.01
11,C26A G13U,0.02
12,C25A U43G,0.06
13,C25A U43C,0.06
14,C25A U43A,0.06
15,C25A G23U,0.03
16,C25A G23C,0.02
17,C26G C52A,0.12
18,C25U G45C,0.05
19,C25U G45U,0.05
20,C25U G45A,0.06
21,C25U U37A,0.74
22,C25U U37C,0.95
23,C25U U37G,0.96
24,C25G C27U,0.07

row,Variant,self-cleavage
1,C25G C27A,0.02
2,C25G C27G,0.07
3,C25G C26A,0.01
4,C25G C26U,0.07
5,C25G C26G,0.12
6,C26A U12C,0.03
7,C26A U12A,0.04
8,C26A U12G,0.04
9,C26A U24A,0.03
10,C26A U24C,0.02
11,C26A U24G,0.01
12,C25G G54A,0.11
13,C25G G54C,0.07
14,C25G G54U,0.25
15,C25A G30A,0.02
16,C25A G30U,0.02
17,C25A G30C,0.02
18,C25G,0.12
19,C25U,0.93
20,C26A U18G,0.12
21,C26A U18C,0.06
22,C26A U18A,0.05
